According to publication PMC3128676 (Angewandte Chemie (International ed. in English), 2011):
Entries after “also recorded” stand apart in the source; their conditions may differ.

Experiments:
[1] = Optical property measurements in 100% FBS at 37°C; format: physicochemical; details: for Stokes Shift / λem / λexc / ε (extinction coefficient) / Φ (fluorescence quantum yield): 100% FBS; for ε (extinction coefficient): 50 mM HEPES pH 7.4, 37°C; for Φ (fluorescence quantum yield): ICG in DMSO as standard
Method in brief: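 Spectra were taken at 37°C in 100% FBS buffered with 50 mM HEPES, pH 7.4, on fiberoptic absorbance (200–1100 nm) and fluorescence (350–1000 nm) spectrometers. Excitation was a 770 nm laser diode set to 8 mW. […] Dyes available only as NHS ester were first hydrolysed to acid in 50 mM borate, pH 9.0, for 3 h.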

[2] = In vivo biodistribution and clearance in CD-1 mice; details: for Uptake in intestine / Uptake in kidneys / Uptake in liver / CBR Bl (bladder) relative to abdominal wall / CBR He/Lu (heart/lungs) relative to abdominal wall / CBR In (intestine) relative to abdominal wall / CBR Li (liver) relative to abdominal wall / CBR Re (rectum) relative to abdominal wall / CBR Sk/Mu (skin/muscle) relative to abdominal wall / CBR Sp (spleen) relative to abdominal wall / Carcass (retention) / Eliminated (from the body into urine): 4 h postinjection; for β-phase blood half-life (t1/2β): CD-1 mice, 40 pmol/g i.v.; for CBR Bl (bladder) relative to abdominal wall / CBR He/Lu (heart/lungs) relative to abdominal wall / CBR In (intestine) relative to abdominal wall / CBR Li (liver) relative to abdominal wall / CBR Re (rectum) relative to abdominal wall / CBR Sk/Mu (skin/muscle) relative to abdominal wall / CBR Sp (spleen) relative to abdominal wall / Carcass (retention) / Eliminated (from the body into urine): Mouse; for half-life: blood; for half-life / tissue uptake at 4 h: 40 pmol/g; for Route of elimination (renal clearance), in words: mice, 4 h
Method in brief: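 CD-1 male mice (25 to 30 g) received 40 pmol/g fluorophore in saline i.v. and were imaged with the FLARE system on surgically exposed organs. Excitation was 14 mW/cm2 of 745–779 nm-filtered light, with emission through an 800–848 nm bandpass and exposure and normalization held constant. ROI fluorescence and background gave CBR = (FL–BG)/BG, scored against abdominal wall. N = 5, mean ± S.D.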

[3] = In vivo biodistribution and clearance in SD rats; set-up: species or system Sprague-Dawley (SD) rats; details: Rat, 4 h postinjection
Method in brief: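 Sprague-Dawley male rats (250 to 300 g) received 40 pmol/g fluorophore in saline i.v. and were imaged with the FLARE system on surgically exposed organs. Excitation was 14 mW/cm2 of 745–779 nm light, with emission through an 800–848 nm bandpass and exposure held constant. CBR = (FL–BG)/BG was scored relative to abdominal wall. N = 5.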

[4] = Stability in warm serum; format: in vitro ADME, bovine; details: 100% FBS, up to 4 h
[5] = in dimethyl sulfoxide; cited from earlier work
[6] = tested on: serum proteins; format: in vitro ADME, bovine; details: 4 h incubation in 100% FBS

Molecule	Stokes Shift [1] [nm]	λem [1] [nm]	λexc [1] [nm]	ε (extinction coefficient) [1]	Φ (fluorescence quantum yield) [1] [%]	CBR Bl (bladder) relative to abdominal wall [2]	CBR He/Lu (heart/lungs) relative to abdominal wall [2]	CBR In (intestine) relative to abdominal wall [2]	CBR Li (liver) relative to abdominal wall [2]	CBR Re (rectum) relative to abdominal wall [2]	CBR Sk/Mu (skin/muscle) relative to abdominal wall [2]	CBR Sp (spleen) relative to abdominal wall [2]	Carcass (retention) [2] [%ID]	Eliminated (from the body into urine) [2] [%ID]	CBR Bl (bladder) relative to abdominal wall [3]	CBR He/Lu (heart/lungs) relative to abdominal wall [3]	CBR In (intestine) relative to abdominal wall [3]	CBR Li (liver) relative to abdominal wall [3]	CBR Re (rectum) relative to abdominal wall [3]	CBR Sk/Mu (skin/muscle) relative to abdominal wall [3]	also measured
CC1(C)C(=CC=C2CCCC(C=CC3=[N+](CCCCCC(=O)[O-])c4ccc(S(=O)(=O)[O-])cc4C3(C)C)=C2Oc2ccc(S(=O)(=O)[O-])cc2)N(CCCCS(=O)(=O)[O-])c2ccc(S(=O)(=O)[O-])cc21.[Na+].[Na+].[Na+].[Na+] [CW800, IRDye™800-CW carboxylic acid]	14	800	786	237,000 M^-1cm^-1	14.2	+++ (+++, > 5)	– (–, 0 to 1)	+++ (+++, > 5)	– (–, 0 to 1)	++ (++, 2 to 5)	+ (+, 1 to 2)	– (–, 0 to 1)	52.4 ± 9.6	44.0 ± 4.6	+++ (+++, > 5)	– (–, 0 to 1)	+++ (+++, > 5)	+ (+, 1 to 2)	+ (+, 1 to 2)	+ (+, 1 to 2)	Uptake in intestine [2]: 28.5 ± 7.0 %ID/g; Uptake in kidneys [2]: 7.3 ± 1.3 %ID/g; Uptake in liver [2]: 11.4 ± 0.8 %ID/g; β-phase blood half-life (t1/2β) [2]: 18.5 min; CBR Sp (spleen) relative to abdominal wall [3]: – (–, 0 to 1); Decomposition [4]: 4.0%
CC1(C)C(/C=C/C=C/C=C/C=C2\N(CCCCS(=O)(=O)O)c3ccc4ccccc4c3C2(C)C)=[N+](CCCCS(=O)(=O)[O-])c2ccc3ccccc3c21 [ICG, indocyanine green]	15	822	807	121,000 M^-1cm^-1	9.3	– (–, 0 to 1)	– (–, 0 to 1)	+++ (+++, > 5)	++ (++, 2 to 5)	+ (+, 1 to 2)	– (–, 0 to 1)	– (–, 0 to 1)	97.1 ± 9.4	2.2 ± 0.9	– (–, 0 to 1)	– (–, 0 to 1)	+++ (+++, > 5)	++ (++, 2 to 5)	+ (+, 1 to 2)	– (–, 0 to 1)	Φ (fluorescence quantum yield) of calibration standard [5]: 13%; half-life ([2]; male, CD-1, mouse, iv): 3.6 min; tissue uptake at 4 h ([2]; male, CD-1, mouse, intestine, intravenous): 62 ± 6.6 %ID/g; tissue uptake at 4 h ([2]; male, CD-1, mouse, kidneys, intravenous): 5.9 ± 1 %ID/g; tissue uptake at 4 h ([2]; male, CD-1, mouse, liver, intravenous): 27.1 ± 0.5 %ID/g; Route of elimination (renal clearance), in words [2]: undetectable in urine; half-life ([2]; mouse, intravenous): 2 to 5 min; CBR Sp (spleen) relative to abdominal wall [3]: – (–, 0 to 1); Decomposition [4]: 5.9%; Serum protein binding (HD shift by GFC) [6]: significant HD shift
CC1(C)C(/C=C/C2=C(Oc3ccc(CCC(=O)O)cc3)C(=C/C=C3/N(CCC[N+](C)(C)C)c4ccc(S(=O)(=O)O)cc4C3(C)C)/CCC2)=[N+](CCC[N+](C)(C)C)c2ccc(S(=O)(=O)O)cc21 [ZW800-1]	16	788	772	249,000 M^-1cm^-1	15.1	+++ (+++, > 5)	– (–, 0 to 1)	– (–, 0 to 1)	– (–, 0 to 1)	– (–, 0 to 1)	– (–, 0 to 1)	– (–, 0 to 1)	12.4 ± 3.4	86.0 ± 15.4	+++ (+++, > 5)	– (–, 0 to 1)	– (–, 0 to 1)	– (–, 0 to 1)	– (–, 0 to 1)	– (–, 0 to 1)	Product of extinction coefficient and quantum yield in serum, relative to ICG ([1]; in serum): over 3 fold; Found in urine ([2]; 1 h post-injection): 51.3 ± 9.7 %ID; Uptake in intestine [2]: 0.7 ± 0.4 %ID/g; Uptake in kidneys [2]: 9.8 ± 2.2 %ID/g; Uptake in liver [2]: 0.9 ± 0.1 %ID/g; β-phase blood half-life (t1/2β) [2]: 15.1 min; Route of elimination (renal clearance), in words [2]: exclusively cleared by the kidneys; also recorded: mostly renally cleared; CBR Sp (spleen) relative to abdominal wall [3]: – (–, 0 to 1); Carcass (retention) ([3]; not measured directly): 14.8 ± 6.5 %ID; Eliminated ([3]; not measured directly): 83.4 ± 15.9 %ID; Decomposition [4]: 5.5%; Serum protein binding (HD shift by GFC) [6]: does not exhibit protein binding; also recorded: no serum protein binding; also recorded: did not adsorb to serum proteins
IRDye™800-RS carboxylic acid [RS800]	16	800	784	240,000 M^-1cm^-1	16.9	++ (++, 2 to 5)	– (–, 0 to 1)	++ (++, 2 to 5)	– (–, 0 to 1)	+++ (+++, > 5)	– (–, 0 to 1)	– (–, 0 to 1)	79.0 ± 4.1	15.5 ± 1.2	– (–, 0 to 1)	– (–, 0 to 1)	+++ (+++, > 5)	– (–, 0 to 1)	++ (++, 2 to 5)	– (–, 0 to 1)	β-phase blood half-life (t1/2β) [2]: 11.2 min; Renal filtration / renal excretion ([2]; approximate, discussion statement): ≈ 20%; CBR Sp (spleen) relative to abdominal wall [3]: – (–, 0 to 1); Decomposition [4]: 4.4%
